# Measurements pooled from the literature.
# TEK: Angiopoietin-1 receptor (TEK, Homo sapiens, UniProt Q02763)
# TEK Y897S: Angiopoietin-1 receptor (TEK, Homo sapiens, UniProt Q02763, Y897S)
# TEK R849W: Angiopoietin-1 receptor (TEK, Homo sapiens, UniProt Q02763, R849W)
Structure (SMILES),target,assay,setting,endpoint,value
Nc1ncnc2occ(-c3ccc(NC(=O)Nc4cc(C(F)(F)F)ccc4F)cc3)c12,TEK,cell-free assay,20 µM,remaining signal,0%
Cc1ccc(NC(=O)c2ccc(C)c(C(F)(F)F)c2)cc1C#Cc1nn(C2CCC(O)CC2)c2ncnc(N)c12 (centres unmarked),TEK Y897S,"enzyme activity, inhibitor",10 µM,remaining activity,0%
CCOC(=O)c1cc2cc(-c3cc(C(=O)NCc4ccc(C(=O)O)cc4)nn3C)ccc2[nH]1,TEK,"cell-free assay, competition with immobilised ligand",0.1 µM,remaining binding,83%
Cc1cc(NC(=O)c2cccc3cc(-c4cccc5[nH]nc(N)c45)ccc23)ccc1F,TEK R849W,"enzyme activity, inhibitor",0.1 µM,activity vs control,93%
CN([C@@H]1CCc2c(CC(=O)O)c3cc(S(C)(=O)=O)ccc3n2C1)S(=O)(=O)c1ccc(F)cc1,TEK,"cell-free assay, competition with immobilised ligand",1 µM,remaining binding,88%
CCN(CC)CCNC(=O)c1c(C)[nH]c(/C=C2\C(=O)Nc3ccc(F)cc32)c1C,TEK,"enzyme activity, inhibitor",0.3 µM,inhibition,-2%
COc1cc2nccc(Oc3ccc(NC(=O)c4c5n(n(-c6ccc(F)cc6)c4=O)CCCC5)cc3)c2cc1OC,TEK,"enzyme activity, inhibitor",0.1 µM,inhibition,26%
Cn1cc(Cl)c2c(Oc3c(F)cc(Nc4cc(Cl)nc(N)n4)cc3F)ccnc21,TEK,"cell-free assay, competition with immobilised ligand",0.1 µM,remaining binding,100%
COc1cc(Cl)c(C(=O)N[C@@H](CN[C@H]2CC[C@@H](N)CC2)Cc2ccc(C#N)cc2)cc1-c1ccc(CN[C@H](C)c2ccc(C)cc2)o1,TEK,"enzyme activity, inhibitor",1 µM,remaining activity,79%
C[C@H](c1ccc(F)cc1)N(Cc1cccc(C(=O)O)c1)C(=O)c1cnc2ccccc2c1,TEK,"cell-free assay, competition with immobilised ligand",1 µM,remaining binding,98%
CCCOc1ccc(OC)c(F)c1C(=O)c1ccc(C(=O)N[C@@H]2CNC[C@H]2NC(=O)c2ccc3[nH]ncc3c2)cc1,TEK R849W,"enzyme activity, inhibitor",10 µM,remaining activity,46%
Cc1ccc(NC(=O)c2ccc(CN3CCN(C)CC3)cc2)cc1Nc1nc(-c2cccnc2)cs1,TEK,cell-free assay,0.5 µM,remaining signal,97.2%
Cc1cnc(NC2CCOCC2)nc1-n1cnc(C(=O)NC(CN)c2cc(F)cc(Cl)c2)c1 (centres unmarked),TEK Y897S,"enzyme activity, inhibitor, radiometric",1 µM,remaining activity,105%
CNC(=O)c1cc2c(Oc3ccc(NC(=O)C4(C(=O)Nc5ccc(F)cc5)CC4)cc3)ccnc2cc1OC,TEK Y897S,"enzyme activity, inhibitor, radiometric",1 µM,inhibition,96%
COc1cc2ncnc(Nc3ccc(Oc4ccccc4)cc3C)c2cc1OC,TEK,"enzyme activity, inhibitor",1 µM,inhibition,13%
N#CCCc1ccc2c(c1)-c1[nH]c3ccc([N+](=O)[O-])cc3c1CC(=O)N2,TEK,cell-free assay,0.5 µM,remaining signal,97.6%
COc1cc(Nc2cnc(C#N)c(O[C@H](C)CN(C)C)n2)ncc1-c1cnn(C)c1,TEK,"enzyme activity, inhibitor, radiometric",10 µM,remaining activity,90%
CS(=O)(=O)Nc1cccc(-c2csc(NC(=O)CSc3nc4nccnc4c(=O)n3CCc3ccccc3)n2)c1,TEK,"enzyme activity, inhibitor",10 µM,inhibition,3%
CNC(=O)c1cc(Oc2ccc(NC(=O)Nc3ccc(Cl)c(C(F)(F)F)c3)cc2)ccn1,TEK,cell-free assay,0.5 µM,remaining signal,104%
CCCS(=O)(=O)Nc1ccc(F)c(C(=O)c2c[nH]c3ncc(-c4ccc(Cl)cc4)cc23)c1F,TEK,"enzyme activity, inhibitor",1 µM,inhibition,< 10%
CC/C(=N\NC(=O)NCc1cccc(O)c1)c1ccc(O)c(C)c1O,TEK,"enzyme activity, inhibitor",0.1 µM,inhibition,-0.2%
Cc1noc([C@H]2C[C@@H](c3ccc(C(F)(F)F)cc3)CN(C(=O)N3CCS(=O)(=O)C3)C2)n1,TEK,"cell-free assay, competition with immobilised ligand",1 µM,remaining binding,100%
CNCc1ccc(-c2cc(-c3nc(-c4ccc(S(=O)(=O)C(C)C)cc4)cnc3N)on2)cc1,TEK,"enzyme activity, inhibitor",0.4 µM,inhibition,0%
CC(=O)N1CCC(c2ccc(C(=O)NC3=NCCN3)cc2C(F)(F)F)CC1,TEK,"cell-free assay, competition with immobilised ligand",1 µM,remaining binding,100%
O=C(Nc1cnn(-c2csc(C(=O)NC3COC3)c2)c1)Nc1ccccc1Cl,TEK,"enzyme activity, inhibitor",5 µM,remaining activity,100%
CN(C)c1ncnc(-c2ccc3nc(Nc4cc(CN5CCN(C(=O)CC(F)(F)F)CC5)ccn4)[nH]c3c2)c1Cl,TEK,"cell-free assay, competition with immobilised ligand",1 µM,remaining binding,87%
CC(C)(C)c1nc(-c2cccc(NS(=O)(=O)c3c(F)cccc3F)c2F)c(-c2ccnc(N)n2)s1,TEK,"enzyme activity, inhibitor, radiometric",1 µM,remaining activity,58%
CCCCN(CCCC)C(=O)CN1C[C@@H](c2cc(OC)c3c(c2)OCO3)[C@H](C(=O)O)[C@H]1CC(C)(C)CCC,TEK,"cell-free assay, competition with immobilised ligand",1 µM,remaining binding,100%
Cc1[nH]c(/C=C2\C(=O)Nc3ccc(F)cc32)c(C)c1C(=O)N[C@H]1CCN(C(=O)N(C)C)C1,TEK,"enzyme activity, inhibitor",0.1 µM,remaining activity,94%
